Data from ChEMBL document CHEMBL5252540, “3-Aroyl-1,4-diarylpyrroles Inhibit Chronic Myeloid Leukemia Cell Growth through an Interaction with Tubulin” (ACS Med Chem Lett, 2017).
Counter-ions that a name gives are not always drawn. One block for each molecule: values may come before it. Calls of active or inactive are those of the source. No cut-off for these calls is given here.

What was measured:
[1] = test system: MCF7; assay: Cytotoxicity against human MCF7 cells assessed as cell growth inhibition incubated for 3 days by trypan blue exclusion assay; assay type: functional, cell-based; conditions: MCF7, 72 h
In short: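 MCF-7 human breast carcinoma cells; growth inhibition; triplicate experiments.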

[2] = molecular target: Tubulin; assay: Inhibition of tubulin (unknown origin) polymerization preincubated for 15 mins followed by GTP addition by turbidity based spectrophotometer analysis; assay type: protein-complex assay, Homo sapiens
[3] = molecular target: Tubulin (Homo sapiens) (UniProt P68371+Q9H4B7+P0DPH7+P68366+Q13509+Q71U36+P04350+Q3ZCM7+P07437+P68363+Q9BQE3+Q6PEY2+Q13885+Q9BVA1+Q9BUF5); assay: Inhibition of [3H]colchicine binding to tubulin (unknown origin) at 5 uM incubated for 10 mins relative to control; assay type: protein-complex assay
[4] = test system: NCI/ADR-RES; assay: Cytotoxicity against human NCI/ADR-RES cells overexpressing p-glycoprotein assessed as cell growth inhibition incubated for 3 days by trypan blue exclusion assay; assay type: functional, cell-based; conditions: 72 h
[5] = test system: OVCAR-8; assay: Cytotoxicity against human OVCAR-8 cells assessed as cell growth inhibition incubated for 3 days by trypan blue exclusion assay; assay type: functional, cell-based; conditions: OVCAR-8, 72 h
[6] = test system: LAMA-84; assay: Antiproliferative activity against human LAMA-84 cells assessed as cell growth inhibition incubated for 48 hrs by MTT assay; conditions: LAMA-84, 48 h
[7] = test system: LAMA-84; assay: Antiproliferative activity against human LAMA-84 cells overexpressing BCR/ABL assessed as cell growth inhibition
[8] = test system: LAMA-84; assay: Antiproliferative activity against human LAMA-84 cells expressing BCR/ABL assessed as cell growth inhibition; assay type: functional, cell-based
In short: (§1)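 KU812 or LAMA84 CML blast-crisis cells (BCR/ABL-expressing) exposed to increasing doses for 48 h; proliferation read by MTT assay; triplicate experiments.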

[9] = test system: KU812 cell line; assay: Antiproliferative activity against human KU812 cells expressing BCR/ABL assessed as cell growth inhibition; assay type: functional, cell-based; in short: as §1
[10] = test system: KU812 cell line; assay: Induction of apoptosis in human KU812 cells assessed as upregulation of caspase-3 activation by flow cytometry; conditions: time 0-24 hrs, TDE = time-dependent effect
[11] = test system: KBM5; assay: Induction of apoptosis in imatinib mesylate sensitive human KBM5 cells expressing wild type BCR/ABL assessed as annexin V positive cells incubated for 48 hrs by annexin V-FITC/propidium iodide staining based flow cytometry analysis (reference value: 2.2+/-1.8%); assay type: functional
[12] = test system: LAMA-84; assay: Potentiation of imatinib mesylate induced antiproliferative activity against human LAMA-84 cells assessed as imatinib mesylate IC50 incubated for 48 hrs by MTT assay; assay type: functional, cell-based; conditions: LAMA-84, 48 h
[13] = test system: KBM5; assay: Potentiation of imatinib mesylate induced apoptosis in human KBM5 cells expressing wild type BCR/ABL assessed as increase in pro-apoptogenic effect at 100 nM incubated for 24 hrs by annexin V-FITC/propidium iodide staining based flow cytometry analysis; assay type: functional, cell-based
In short: (§2)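 Annexin V-FITC staining to detect early cell death after 24 h; IM given with or without 100 nM test agent; read by flow cytometry; triplicate experiments.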

[14] = test system: LAMA-84; assay: Downregulation of unphosphorylated beta-catenin protein expression in human LAMA-84 cells at 100 nM incubated for 24 hrs by Western blot analysis; assay type: functional, cell-based
[15] = molecular target: Bcr/Abl fusion protein (Homo sapiens) (UniProt P00519+P11274); assay: Inhibition of BCR-ABL phospho-activation in human LAMA-84 cells at 100 nM incubated for 24 hrs by Western blot analysis; assay type: cell-based
In short: (§3)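 LAMA84 cells cultured 24 h at 100 nM, alongside IM 100 nM and DMSO controls; lysates analysed by Western immunoblotting for BCR/ABL auto-activation and total E-cadherin.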

[16] = test system: KBM5; assay: Cytotoxicity against imatinib mesylate resistant human KBM5 cells expressing BCR/ABL T315I mutant assessed as cell growth inhibition; assay type: functional, cell-based
In short: (§4)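 Hematopoietic KBM5 cells ectopically expressing IM-sensitive wild-type or IM-resistant T315I BCR/ABL, dosed over a concentration range; growth measured by MTT assay; average IC50 from triplicate experiments.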

[17] = test system: KU812 cell line; assay: Induction of apoptosis in human KU812 cells assessed as appearance of blue-to-cyan fluorescence in nucleus by Hoechst-3258 staining based analysis; assay type: functional, cell-based
In short: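 KU812 cells treated with compound versus DMSO control; nuclear morphology by Hoechst-3258 staining, blue-to-cyan fluorescence scored as apoptotic.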

[18] = test system: LAMA-84; assay: Effect on total beta-catenin protein level in human LAMA-84 cells at 100 nM incubated for 24 hrs by Western blot analysis; assay type: functional, cell-based
[19] = test system: LAMA-84; assay: Downregulation of phospho cofilin protein expression in human LAMA-84 cells at 100 nM incubated for 24 hrs by Western blot analysis; assay type: functional, cell-based
[20] = test system: KYSE-150 cell line; assay: Cytotoxicity against human KYSE-150 cells assessed as cell growth inhibition incubated for 48 to 96 hrs by celltiter-flor reagent based fluorescence assay; assay type: functional
[21] = test system: KBM5; assay: Cytotoxicity against imatinib mesylate sensitive human KBM5 cells expressing wild type BCR/ABL assessed as cell growth inhibition; assay type: functional, cell-based; in short: as §4
[22] = test system: HCT-116; assay: Cytotoxicity against human HCT-116 cells assessed as cell growth inhibition incubated for 48 hrs by MTT assay; assay type: functional, cell-based; conditions: HCT-116, 48 h
[23] = test system: KU812 cell line; assay: Induction of cell cycle arrest in human KU812 cells assessed as accumulation of cells at G2/M phase incubated for 24 hrs by RNase/PI staining based flow cytometry analysis relative to control; assay type: functional
In short: (§5)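 KU812 cells treated with 100 nM versus DMSO vehicle for 2-8 h or 24 h; cell cycle distribution (G2/M, sub-G1) by flow cytometry.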

[24] = test system: KU812 cell line; assay: Induction of apoptosis in human KU812 cells assessed as increase in PARP cleavage measured after 24 hrs by Western blot analysis; assay type: functional, cell-based
In short: (§6)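 KU812 cells treated for 6 h and 24 h; immunoblotting for p21Cip/WAF1 and PARP cleavage.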

[25] = test system: KU812 cell line; assay: Induction of apoptosis in human KU812 cells assessed as upregulation of p21 Cip/WAF1 protein expression incubated for 6 hrs by Western blot analysis; assay type: functional, cell-based; in short: as §6
[26] = test system: KU812 cell line; assay: Induction of apoptosis in human KU812 cells assessed as accumulation of cells at sub-G1 phase incubated for 24 hrs by RNase/PI staining based flow cytometry analysis (reference value: 0.4+/-0.8%); assay type: functional
[27] = test system: LAMA-84; assay: Downregulation of E-cadherin protein level in human LAMA-84 cells at 100 nM incubated for 24 hrs by Western blot analysis; assay type: functional, cell-based; in short: as §3
[28] = test system: KU812 cell line; assay: Induction of cell cycle arrest in human KU812 cells assessed as accumulation of cells at G2/M phase incubated for 2 to 8 hrs by RNase/PI staining based flow cytometry analysis (reference value: 35.7+/-[…]); assay type: functional; conditions: time 2-8 hrs
[29] = test system: LAMA-84; assay: Effect on total cofilin protein level in human LAMA-84 cells at 100 nM incubated for 24 hrs by Western blot analysis; assay type: functional, cell-based
[30] = test system: KU812 cell line; assay: Induction of cell cycle arrest in human KU812 cells assessed as accumulation of cells at sub-G1 phase incubated for 2 to 8 hrs by RNase/PI staining based flow cytometry analysis relative to control; assay type: functional; conditions: time 2-8 hrs; in short: as §5
[31] = test system: KU812 cell line; assay: Induction of apoptosis in human KU812 cells assessed as upregulation of p21 Cip/WAF1 protein expression measured after 24 hrs by Western blot analysis; assay type: functional, cell-based; in short: as §6
[32] = Cytotoxicity against human PBMC cells assessed as reduction in cell viability up to 1 uM incubated for 48 hrs by MTT assay; assay type: toxicity, cell-based
In short: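 Peripheral blood mononuclear cells isolated from healthy donors, exposed to compound up to 1 μM for 48 h; viability read by MTT assay; triplicate experiments.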

[33] = test system: HepG2; assay: Cytotoxicity against human HepG2 cells assessed as cell growth inhibition incubated for 48 hrs by MTT assay; assay type: functional, cell-based; conditions: HepG2, 48 h
[34] = test system: KBM5; assay: Potentiation of imatinib mesylate induced apoptosis in human KBM5 cells expressing BCR/ABL T315I mutant assessed as increase in pro-apoptogenic effect at 100 nM incubated for 24 hrs by annexin V-FITC/propidium iodide staining based flow cytometry analysis; assay type: functional, cell-based; in short: as §2
[35] = test system: KU812 cell line; assay: Induction of morphological changes in human KU812 cells expressing BCR/ABL assessed as multiple centrosome cells with failed cytokinesis at 100 nM incubated for 16 hrs by immunostaining based phase contrast microscopic analysis; assay type: functional, cell-based
In short: (§7)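 KU812 cells treated with 100 nM versus DMSO vehicle; shape examined by phase contrast microscopy with tubulin immunostaining, scoring elongation, multiple centrosomes and failed cytokinesis.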

[36] = test system: LAMA-84; assay: Antiproliferative activity against human LAMA-84 cells expressing BCR/ABL assessed as cell growth inhibition at 12 nM incubated for 48 hrs by MTT assay relative to control; assay type: functional; in short: as §1
[37] = test system: KBM5; assay: Induction of apoptosis in imatinib mesylate resistant human KBM5 cells expressing BCR/ABL-T315I mutant assessed as annexin V positive cells incubated for 48 hrs by annexin V-FITC/propidium iodide staining based flow cytometry analysis (reference value: 2.2+/-1.8%); assay type: functional
[38] = test system: KU812 cell line; assay: Antiproliferative activity against human KU812 cells expressing BCR/ABL assessed as cell growth inhibition at 12 nM incubated for 48 hrs by MTT assay relative to control; assay type: functional; in short: as §1
[39] = test system: KU812 cell line; assay: Induction of morphological changes in human KU812 cells assessed as elongated shape at 100 nM incubated for 16 hrs by immunostaining based phase contrast microscopic analysis; assay type: functional, cell-based; in short: as §7

Chain of Bcr/Abl fusion protein (Homo sapiens) (P00519 whole entry, looked up, the tested form may be a part): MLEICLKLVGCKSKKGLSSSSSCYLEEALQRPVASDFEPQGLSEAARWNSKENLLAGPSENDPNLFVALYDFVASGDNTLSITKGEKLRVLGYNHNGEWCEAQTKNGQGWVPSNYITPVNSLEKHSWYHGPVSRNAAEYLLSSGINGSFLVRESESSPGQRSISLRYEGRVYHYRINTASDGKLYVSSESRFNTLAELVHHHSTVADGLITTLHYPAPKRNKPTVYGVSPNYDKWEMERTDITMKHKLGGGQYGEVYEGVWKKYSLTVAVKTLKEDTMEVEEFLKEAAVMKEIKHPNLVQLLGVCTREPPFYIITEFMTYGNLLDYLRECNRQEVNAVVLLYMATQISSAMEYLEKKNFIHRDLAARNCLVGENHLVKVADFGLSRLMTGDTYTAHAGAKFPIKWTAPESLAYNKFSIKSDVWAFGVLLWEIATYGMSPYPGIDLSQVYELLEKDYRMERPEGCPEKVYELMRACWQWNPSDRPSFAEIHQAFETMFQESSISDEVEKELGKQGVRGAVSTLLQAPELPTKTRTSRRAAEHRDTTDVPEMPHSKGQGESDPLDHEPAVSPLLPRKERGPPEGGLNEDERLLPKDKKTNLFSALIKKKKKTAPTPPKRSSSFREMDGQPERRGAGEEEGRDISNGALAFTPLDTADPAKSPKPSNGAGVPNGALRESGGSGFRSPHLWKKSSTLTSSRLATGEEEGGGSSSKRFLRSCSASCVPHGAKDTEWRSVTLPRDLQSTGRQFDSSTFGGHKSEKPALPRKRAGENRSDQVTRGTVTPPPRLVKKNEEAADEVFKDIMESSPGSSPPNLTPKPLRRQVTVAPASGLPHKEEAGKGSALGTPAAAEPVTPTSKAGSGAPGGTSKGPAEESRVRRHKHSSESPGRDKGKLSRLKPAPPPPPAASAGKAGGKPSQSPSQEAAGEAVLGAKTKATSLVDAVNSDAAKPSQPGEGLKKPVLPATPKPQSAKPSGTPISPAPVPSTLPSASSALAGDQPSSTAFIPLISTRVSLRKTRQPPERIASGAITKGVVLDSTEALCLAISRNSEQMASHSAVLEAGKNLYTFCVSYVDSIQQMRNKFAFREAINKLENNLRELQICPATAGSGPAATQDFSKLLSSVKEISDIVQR
Chain of Bcr/Abl fusion protein (Homo sapiens) (P11274 whole entry, looked up, the tested form may be a part): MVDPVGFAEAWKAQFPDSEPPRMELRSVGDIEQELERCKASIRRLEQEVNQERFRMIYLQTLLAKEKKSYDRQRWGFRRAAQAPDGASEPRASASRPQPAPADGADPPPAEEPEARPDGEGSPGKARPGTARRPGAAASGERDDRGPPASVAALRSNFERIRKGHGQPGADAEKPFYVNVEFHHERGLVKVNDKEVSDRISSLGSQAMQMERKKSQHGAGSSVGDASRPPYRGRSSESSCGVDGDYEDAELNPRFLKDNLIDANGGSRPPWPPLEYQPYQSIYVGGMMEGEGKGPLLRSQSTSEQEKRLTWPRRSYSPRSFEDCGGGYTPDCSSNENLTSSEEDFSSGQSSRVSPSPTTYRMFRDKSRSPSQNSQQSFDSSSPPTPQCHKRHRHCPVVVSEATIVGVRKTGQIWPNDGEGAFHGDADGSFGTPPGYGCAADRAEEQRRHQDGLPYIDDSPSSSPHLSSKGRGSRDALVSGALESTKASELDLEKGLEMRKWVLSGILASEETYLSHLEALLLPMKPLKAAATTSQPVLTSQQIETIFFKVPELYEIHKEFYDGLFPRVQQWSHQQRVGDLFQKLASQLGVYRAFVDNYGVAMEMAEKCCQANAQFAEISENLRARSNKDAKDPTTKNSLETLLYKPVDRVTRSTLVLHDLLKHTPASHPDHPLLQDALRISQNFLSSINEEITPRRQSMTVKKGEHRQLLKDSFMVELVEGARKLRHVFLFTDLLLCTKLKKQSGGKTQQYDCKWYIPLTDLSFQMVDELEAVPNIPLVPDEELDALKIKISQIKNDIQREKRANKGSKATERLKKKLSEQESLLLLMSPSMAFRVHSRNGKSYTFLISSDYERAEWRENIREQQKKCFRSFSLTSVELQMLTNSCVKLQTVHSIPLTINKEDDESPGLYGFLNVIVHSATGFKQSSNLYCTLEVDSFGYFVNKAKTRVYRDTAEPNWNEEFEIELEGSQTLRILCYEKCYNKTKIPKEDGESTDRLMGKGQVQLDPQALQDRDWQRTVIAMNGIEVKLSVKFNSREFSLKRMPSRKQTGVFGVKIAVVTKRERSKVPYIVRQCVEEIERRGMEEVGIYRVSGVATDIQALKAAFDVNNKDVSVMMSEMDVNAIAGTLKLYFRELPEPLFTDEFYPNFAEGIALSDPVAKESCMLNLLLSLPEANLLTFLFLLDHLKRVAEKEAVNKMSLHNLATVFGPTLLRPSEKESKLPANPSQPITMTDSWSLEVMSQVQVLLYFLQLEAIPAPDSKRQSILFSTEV

IC50 [2]: 2200 nM
inhibition [3]: 24%
Compound: COc1cc(C(=O)c2cn(-c3ccccc3)cc2-c2ccc(C)cc2)cc(OC)c1OC
IC50 [1]: 280 nM

IC50 [2]: 630 nM
inhibition [3]: 53%
Compound: COc1cc(C(=O)c2cn(-c3ccccc3)cc2-c2cccc(F)c2)cc(OC)c1OC
IC50 [1]: 57 nM

IC50 [2]: 580 nM
inhibition [3]: 72%
Compound: COc1cc(C(=O)c2cn(-c3ccccc3)cc2-c2ccccc2F)cc(OC)c1OC
IC50 [1]: 30 nM

IC50 [2]: 1600 nM
inhibition [3]: 5.7%
Compound: COc1cc(C(=O)c2cn(-c3ccccc3)cc2-c2cccc(C)c2)cc(OC)c1OC
IC50 [1]: 450 nM

inhibition [15]: inactive
inhibition [3]: 81%
Compound: COc1cc(C(=O)c2cn(-c3ccccc3)cc2-c2ccc(N)cc2)cc(OC)c1OC
Activity [10]: Tde
Activity [11]: 62.6%
IC50 [12]: < 10 nM
Activity [13]: Active
Activity [14]: Active
IC50 [16]: 18 nM
Activity [17]: Active
Activity [18]: inactive
Activity [19]: Active
IC50 [20]: 20 nM
IC50 [21]: 15 nM
IC50 [22]: 20 nM
Activity [23]: 11.4%
Activity [24]: Active
Activity [25]: Active
Activity [26]: 75.6%
IC50 [8]: 14 nM
Activity [27]: Active
Activity [28]: 60.3%
Activity [29]: inactive
Activity [30]: <10%
Activity [31]: inactive
Activity [32]: Non-Toxic
IC50 [33]: 46 nM
IC50 [9]: 12 nM
Activity [34]: Active
Activity [35]: Active
inhibition at 0.012 µM [36]: 50%
Activity [37]: 58.2%
inhibition at 0.012 µM [38]: 50%
Activity [39]: Active

IC50 [2]: 1100 nM
inhibition [3]: 82%
Compound: COc1cc(C(=O)c2cn(-c3cccc(N)c3)cc2-c2ccccc2)cc(OC)c1OC
IC50 [1]: 74 nM

Further lines, the molecule ahead of its results:

Compound: COc1cc(C(=O)c2cn(-c3ccccc3F)cc2-c2ccccc2)cc(OC)c1OC
IC50 [1]: 85 nM
IC50 [2]: 2000 nM
inhibition [3]: 29%

Compound: COc1cc(C(=O)c2cn(-c3ccccc3)cc2-c2cccc(N)c2)cc(OC)c1OC
IC50 [4]: 110 nM
IC50 [1]: 28 nM
IC50 [2]: 390 nM
IC50 [5]: 190 nM
inhibition [3]: 57%

Compound: COc1cc(C(=O)c2cn(-c3ccccc3)cc2-c2ccccc2)cc(OC)c1OC
IC50 [1]: 35 nM
IC50 [2]: 1100 nM
inhibition [3]: 66%

Compound: Cc1ccc(NC(=O)c2ccc(CN3CCN(C)CC3)cc2)cc1Nc1nccc(-c2cccnc2)n1 [IMATINIB MESYLATE]
IC50 [6]: 100 nM
IC50 [7]: 100 nM

Compound: COc1cc(C(=O)c2cn(-c3ccccc3)cc2-c2ccc(F)cc2)cc(OC)c1OC
IC50 [1]: 78 nM
IC50 [2]: 760 nM
inhibition [3]: 47%

Compound: COc1cc(C(=O)c2cn(-c3ccc(C)cc3)cc2-c2ccccc2)cc(OC)c1OC
IC50 [1]: 30 nM
IC50 [2]: 880 nM
inhibition [3]: 79%

Compound: COc1cc(C(=O)c2ccn(-c3cccc(N)c3)c2)cc(OC)c1OC
IC50 [8]: 28 nM
IC50 [9]: 28 nM

Compound: COc1cc(C(=O)c2cn(-c3cccc(C)c3)cc2-c2ccccc2)cc(OC)c1OC
IC50 [1]: 120 nM
IC50 [2]: 1700 nM
inhibition [3]: 82%

Compound: COc1cc(C(=O)c2cn(-c3ccc(F)cc3)cc2-c2ccccc2)cc(OC)c1OC
IC50 [4]: 110 nM
IC50 [1]: 15 nM
IC50 [2]: 1300 nM
IC50 [5]: 180 nM
inhibition [3]: 62%

Compound: COc1cc(C(=O)c2cn(-c3cccc(F)c3)cc2-c2ccccc2)cc(OC)c1OC
IC50 [1]: 350 nM
IC50 [2]: 2900 nM
inhibition [3]: 42%
